# Compound activity deposited in PubChem BioAssay by several laboratories.
# The list is not random: actives were taken first. Their share in the collection is about 1.6%.
# TDP2 inh – blocks human TDP2 phosphodiesterase activity. recombinant TDP2, T5PNP hydrolysis, p-nitrophenol absorbance 415 nm. 370,000 tested, 0.34% active. AID 720702. O95551. inhibition, % at 12.8 µM;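 active = inhibition above the mean of all tested compounds plus 3 SD, set per campaign, cut at about 25% in these data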;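 note: 0% = DMSO with enzyme and 100% = buffer with substrate but no TDP2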
#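 Incubation: 2 h at 37 °C; Test system: recombinant human TDP2; Quantity: enzyme 120 nM; Read-out basis: percent inhibition; Medium: 50 mM Tris-HCl pH 7.5 with Mg2+, KCl, DTT, BSA; Repeats: single replicate; Compound: 12.8 µM single point, 1% DMSO; Signal: epi absorbance; Reagent: 5 mM T5PNP chromogenic substrate; Benchmarks: no-enzyme high, DMSO-plus-enzyme low.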
# GASC-1 inh – inhibitors of human GASC-1 (JMJD2C) demethylase; 330,000 tested, 0.069% active; GST-JMJD2C(1-420) H3K9me3 demethylation, DELFIA europium; Q9H3R0; AID 2099; inhibition, % at 2.35 µM;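 active = more than half of a compound's replicate wells show inhibition beyond 50%, single wells judged on their own value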;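 note: signal counts dimethyl H3K9 product captured on neutravidin plate; 0% = median of DMSO wells and 100% = 0.3 times that DMSO median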
# PAD4 FP inh – inhibitors of human PAD4. recombinant PAD4, RCA probe fluorescence polarization. inhibition, % at 6.36 µM. 330,000 tested, 0.41% active;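 active = percent inhibition above a cutoff equal to the mean of all tested compounds plus 3 SD, cut at about 15% in these data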;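 note: 0% = PAD4 with RCA probe and DMSO and 100% = probe without PAD4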
# Apaf-1 inh – blocks human Apaf-1 apoptosome activity; O14727; reconstituted apoptosome caspase-3 activity, DEVD-Rh110 fluorescence; inhibition, % at 20 µM; 330,000 tested, 0.71% active; active = inhibition of at least 40% at 20 µM;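 note: plate controls were DMSO wells for no effect and DEVD-CHO caspase inhibitor wells for full effect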
#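 System: Apoptosome proteins | Medium: Hepes pH 7.5 with detergent and BSA | Also added: Cytochrome c trigger plus (Z-DEVD)2-Rh110 caspase-3 substrate | Incubation: 30 min compound preincubation, 50 min activation, room temperature | Detection: Rhodamine 110 fluorescence at Ex 480/Em 540 nm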
# SUMO HTRF inh – SUMOylation inhibition; P63279; HTRF SUMOylation assay, SAE1/SAE2 + UBC9, in vitro; inhibition, % at 35 µM; 290,000 tested, 0.36% active; in the data active = inhibition above about 50%, passing the limit was not always enough
# Target sequence (P63279 whole entry, looked up): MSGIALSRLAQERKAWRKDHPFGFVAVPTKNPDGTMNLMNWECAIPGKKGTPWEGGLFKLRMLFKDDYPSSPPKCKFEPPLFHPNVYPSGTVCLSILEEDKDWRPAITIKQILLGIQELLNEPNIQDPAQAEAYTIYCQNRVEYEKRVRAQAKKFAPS
# GSTO1 counter – blocks human GSTO1 in RBBP9 counter-screen; P78417; AID 1974; recombinant GSTO1, activity-based probe fluorescence polarization; inhibition, % at 5.96 µM; 300,000 tested, 1.1% active;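 active = inhibition above the campaign mean inhibition plus 3 SD, cut at about 35% in these data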;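 note: 0% = GSTO1-1 with DMSO and 100% = wells lacking GSTO1-1 enzyme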
# Target sequence (P78417 whole entry, looked up): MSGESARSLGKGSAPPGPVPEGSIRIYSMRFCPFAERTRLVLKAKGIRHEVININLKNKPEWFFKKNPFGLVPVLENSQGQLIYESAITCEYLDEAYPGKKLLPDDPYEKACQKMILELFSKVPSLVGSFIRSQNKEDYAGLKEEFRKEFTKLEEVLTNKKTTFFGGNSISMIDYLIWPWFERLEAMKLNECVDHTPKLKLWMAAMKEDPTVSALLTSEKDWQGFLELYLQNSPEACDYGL
# GSTO1 confirm – GSTO1 (human) inhibition, confirmation; shares compounds with GSTO1 counter; recombinant GSTO1, probe fluorescence polarization; inhibition, % at 5.96 µM; 2,400 tested, 54% active; AID 2176;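 active = inhibition above the primary screen's cutoff, its mean inhibition plus 3 SD, cut at about 35% in these data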;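 note: loss of polarization as inhibitors block binding of rhodamine sulfonate ester activity probe; 0% = GSTO1 with DMSO and 100% = wells lacking GSTO1 enzyme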
# PAD4 FP conf – confirmation of human PAD4 inhibitors; shares compounds with PAD4 FP inh; recombinant PAD4, RCA probe fluorescence polarization; inhibition, % at 6.36 µM; 1,200 tested, 28% active;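 active = mean inhibition across replicates above the hit cutoff set by the earlier primary screen, cut at about 15% in these data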;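 note: inhibitors block active-site labeling by the probe so polarization falls; 0% = PAD4 with probe and DMSO and 100% = probe without PAD4 enzyme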
# * hit, by the source's call; · = no result shown.
SMILES,TDP2 inh,GASC-1 inh,PAD4 FP inh,Apaf-1 inh,SUMO HTRF inh,GSTO1 counter,GSTO1 confirm,PAD4 FP conf
CCN(CC)NC(=O)Nc1ccccc1,0.1,1.2,-1.2,9.7,5.0,1.6,·,·
O=c1cc(-c2ccccc2Cl)oc2cccc(O)c12,-7.2,4.3,5.1,3.2,1.1,4.0,·,·
CCOC(=O)CC[C@@]1(C(=O)OCC)C[C@@H](CC(=O)NCc2cccs2)C(=O)N2CCCC=C21,4.7,·,·,·,·,·,·,·
O=C1C=C(Nc2cccc3cccnc23)c2ccccc2C1=O,18.6,-10.9,33.9*,47.3*,32.9,77.0*,58.0*,54.4*
CCCCCCCCN1C(=O)[C@@H](CC(=O)NCc2ccccc2)C[C@@]2(C(=O)OC)C1=C[C@H](COCc1ccccc1)O[C@@H]2C,-5.8,·,·,·,·,·,·,·
Cc1cc(NCCO)c2ccccc2n1,2.9,9.9,-2.0,30.8,-2.4,2.1,·,·
Cc1c(NS(=O)(=O)c2cc3c(cc2Br)CCN3C(=O)C2CC2)c(=O)n(-c2ccccc2)n1C,0.6,·,·,·,·,·,·,·
CCOc1cc(/C=N/N=C(N)N)ccc1OCc1ccc(Cl)cc1,-3.7,-15.4,-4.9,·,-12.7,-2.6,·,·
Cc1ccc(C=Nc2ccc(N(C)C)cc2)o1,14.4,3.8,25.5*,51.1*,-43.8,82.6*,1.9,-9.1
O=C(NCCc1ccccc1)OCc1cn(-c2cccc(F)c2F)nn1,-0.7,·,·,·,·,·,·,·
Cc1cc(C(=O)N/N=C/c2ccc([N+](=O)[O-])o2)c(C)o1,7.0,8.1,-6.4,16.5,19.4,38.1*,6.8,·
Cc1cccc(NC(=O)/C(C#N)=C/c2cn(CC(=O)NCc3ccco3)c3ccccc23)c1C,9.7,-0.9,-10.4,13.6,57.7*,-11.6,·,·
Cc1nnc(N/N=C/c2cc(C)n(-c3ccc(F)cc3)c2C)n1N,62.1*,4.1,29.0*,7.4,27.2,49.7*,2.4,-0.8
CC(C)(C)N1Cc2nnn(Cc3ccccc3)c2-c2ccccc2S1(=O)=O,-6.2,·,·,·,·,·,·,·
O=C1CCCC/C1=C\Nc1ccc(O)cc1,4.3,27.6,43.2*,10.4,39.6,42.3*,5.9,5.5
Cn1nc([N+](=O)[O-])c(C(C#N)c2nc3ccccc3n2C)c(Cl)c1=O (stereo not drawn),-3.5,-36.4,25.7*,19.3,15.0,62.6*,30.5,16.8*
Cc1ccc2nc(-c3ccc(NC(=O)CSc4nnc(-c5cc(C)[nH]n5)n4N)cc3)sc2c1,4.1,·,·,·,·,·,·,·
CN(C)Cc1c(O)ccc2c(=O)c(-c3ccc(Cl)cc3)coc12,-5.3,8.5,-2.5,-1.8,40.1,-0.1,·,·
CC1(OC(=O)C2CCCC2)C(=O)C=C2C=C(c3ccsc3)N(CCc3ccccn3)C=C2C1=O (stereo not drawn),-3.8,5.5,18.6*,32.6,23.7,48.9*,5.1,-5.4
CN1C(=O)NC(c2ccccc2[N+](=O)[O-])C2=C1CCCC2=O (stereo not drawn),11.0,-5.6,102.2*,21.5,7.8,71.2*,37.9*,62.4*
CCCCn1c(NS(=O)(=O)c2ccc(C)cc2)c(S(=O)(=O)c2ccccc2)c2nc3ccccc3nc21,58.0*,-5.2,36.0*,·,100.5*,78.3*,70.7*,-6.9
Cc1ccc(S(=O)(=O)/N=C2/C=C(Sc3ncn[nH]3)C(=O)c3ccccc32)cc1,·,18.4,39.1*,·,95.1*,96.3*,88.0*,9.8
O=C1CCC/C1=C/Nc1ccc(Cl)cc1,-1.8,-5.1,1.4,-10.1,5.4,2.2,·,·
CCN(CC)c1ccc(N=Cc2c(C)[nH]c3ccccc23)cc1,7.8,-14.5,25.2*,35.4,-26.6,56.2*,4.8,3.3
CN(C)c1ccc(NC2=C(Cl)C(=O)c3ccccc3C2=O)cc1,22.0,3.0,28.2*,42.9*,-7.7,93.5*,88.7*,16.1*
O=C1CC(O)(C(F)F)Oc2ccc3ccccc3c21 (stereo not drawn),7.5,5.6,-0.4,6.0,-1.6,51.0*,44.0*,·
